Experimental findings from ChEMBL document CHEMBL1157379, “Transcriptional response of Candida parapsilosis following exposure to farnesol” (2007) are described below.

Activity calls are given as the source filed them. No cut-off for these calls is given here.

In general, inhibition refers to the share of the control response that was lost under treatment.

For test [1], the system named is Candida parapsilosis. The experiment in a line: Effect on membrane lipid localization in ERG9 gene expression in Candida parapsilosis CLIB214 assessed as uniform staining at 50 uM after 1 hr by filipin staining. It counts as functional. Summed up: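 Cultures grown overnight in YPD at 30°C, diluted to A600 0.2, and given farnesol to 50 μM final (methanol for controls) after 4 h of growth. Cells collected 1 h later, PBS-washed, and stained 10 min at room temperature with 100 μg ml−1 filipin in water. Scored by fluorescence microscopy (excitation 360–370 nm, emission 420–460 nm) as bud-tip versus uniform sterol staining.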

Test [2] has as its system Candida parapsilosis. The test is described as follows: Decrease in CTN1 gene expression in Candida parapsilosis CLIB214 at 50 uM after 2 hrs by microarray based transcriptional profiling relative to control. Type of test: functional. The essentials: (§1)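 Strain CLIB214 grown overnight in YPD at 30°C, diluted to A600 0.2 in fresh YPD at 30°C. After 4 h (A600 0.8), farnesol (40 mM methanol stock) added to 50 μM final, or an equal methanol volume as control; cells harvested 2 h later. RNA was accepted only with a 28S/18S ratio of 1.6–2.2. Cy3/Cy5-dCTP-labelled cDNA was made from 25 μg total RNA. Hybridisation was to duplicate-spotted 68-mer oligo arrays (3,849 genes) at 42°C for about 16 h. Six individual comparisons.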

Test [3] relates to Candida parapsilosis. The experiment in a line: Increase in POT1 gene expression in Candida parapsilosis CLIB214 at 50 uM after 2 hrs by microarray based transcriptional profiling relative to control. Type of test: functional. Summed up: (§2)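 Strain grown overnight in YPD at 30°C, diluted to A600 0.2 in YPD at 30°C; farnesol (40 mM methanol stock) added at 4 h (A600 0.8), final 50 μM; methanol-only control. Cells collected 2 h later for RNA. Labelled cDNA from 25 μg total RNA (Cy3/Cy5-dCTP) hybridized to 68-mer oligo arrays at 42°C ~16 h; six individual comparisons analysed statistically.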

Test [4] concerns Candida parapsilosis. The test is described as follows: Reduction in ERG9 gene expression in Candida parapsilosis CLIB214 by RT-PCR. Type of test: functional, organism-based. Summed up:
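Cultures in YPD at 30°C, diluted to A600 0.2; 50 μM farnesol (final) or methanol added at 4 h, RNA harvested 2 h later. RT-PCR: 95°C hot start 1 min 30 s, then 26 cycles (95°C 40 s, 55°C 2 min, 72°C 3 min), final 72°C 5 min; each gene signal normalized to ACT1.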

Test [5] deals with Candida parapsilosis. The experiment in a line: Increase in KRE30 gene expression in Candida parapsilosis CLIB214 at 50 uM after 2 hrs by microarray based transcriptional profiling relative to control. Type of test: functional. The essentials: as §2
Test [6] concerns Candida parapsilosis. The test is described as follows: Decrease in CGD gene ortholog accession number orf19.530 expression in Candida parapsilosis CLIB214 at 50 uM after 2 hrs by microarray based transcriptional profiling relative to control. It counts as functional. The essentials:
(§3)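 Cells in YPD at 30°C treated with 50 μM farnesol at 4 h, with a methanol control. RNA harvested 2 h later and kept only if 28S/18S ratio was 1.6–2.2 with no degradation. 25 μg total RNA oligo-dT primed and labeled with Cy3/Cy5-dCTP. Labeled cDNA hybridized about 16 h at 42°C to duplicate-spotted 68-mer oligo arrays. Six individual comparisons analyzed statistically.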

The test system of test [7] is Candida parapsilosis. The test is described as follows: Decrease in PIKA gene expression in Candida parapsilosis CLIB214 at 50 uM after 2 hrs by microarray based transcriptional profiling relative to control. It counts as functional. Summed up:
as §1

In test [8] the test system is Candida parapsilosis. The experiment in a line: Increase in CGD gene ortholog accession number orf19.1368 expression in Candida parapsilosis CLIB214 at 50 uM after 2 hrs by microarray based transcriptional profiling relative to control. It counts as functional. The essentials: as §1
The test system of test [9] is Candida parapsilosis. The experiment in a line: Increase in GenBank accession number NP_943645.1 expression in Candida parapsilosis CLIB214 at 50 uM after 2 hrs by microarray based transcriptional profiling relative to control. Type of test: functional. The essentials: as §2
The subject of test [10] is Candida parapsilosis. The test is described as follows: Decrease in AMO2 gene expression in Candida parapsilosis CLIB214 at 50 uM after 2 hrs by microarray based transcriptional profiling relative to control. Type of test: functional. Summed up:
as §3

In test [11] the test system is Candida parapsilosis. The experiment in a line: Antifungal activity against Candida parapsilosis CLIB214 assessed as growth inhibition in presence of 10% fetal calf serum at 30 degC. It counts as functional, organism-based. The essentials:
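YPD cultures started at A600 0.2, supplemented with 10% (vol/vol) fetal calf serum, and grown at 30°C or 37°C. Farnesol added with the serum. Growth monitored by A600 or cell counting.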

For test [12], the system named is Candida parapsilosis. The test is described as follows: Decrease in PGA55 gene expression in Candida parapsilosis CLIB214 at 50 uM after 2 hrs by microarray based transcriptional profiling relative to control. It counts as functional. The essentials:
as §1

Test [13] has as its system Candida parapsilosis. The experiment in a line: Antifungal activity against Candida parapsilosis CLIB214 assessed as growth inhibition at 50 uM added after 4 hrs of bacterial growth measured after 2 hrs. Type of test: functional. The note with it: Lodderomyces parapsilosis. Summed up:
(§4)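 Overnight YPD culture at 30°C diluted to A600 0.2 in YPD. Farnesol added to 50 μM final at 2, 4, 6 or 8 h of growth (A600 about 0.8 at 4 h, 2.3 at 6 h, 6 at 8 h). Growth compared with methanol controls by A600 or cell counts.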

Test [14] concerns Candida parapsilosis. The test is described as follows: Antifungal activity against Candida parapsilosis CLIB214 assessed as growth inhibition at 100 uM added 4 hrs after […] growth. It counts as functional, organism-based. Summed up:
(§5)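 C. parapsilosis CLIB214 grown overnight in YPD at 30°C, diluted to A600 0.2 in fresh YPD, grown 4 h (A600 0.8), then farnesol added at final 10, 20, 50 or 100 μM from a 40 mM methanol stock. Methanol-only controls. Growth followed by A600 or by cell counting with a particle counter.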

Test [15] deals with Candida parapsilosis. The experiment in a line: Decrease in CGD gene ortholog accession number orf19.2892 expression in Candida parapsilosis CLIB214 at 50 uM after 2 hrs by microarray based transcriptional profiling relative to control. It counts as functional. The essentials: as §3
Test [16] has as its system Candida parapsilosis. The experiment in a line: Increase in CGD gene ortholog accession number orf19.1026 expression in Candida parapsilosis CLIB214 at 50 uM after 2 hrs by microarray based transcriptional profiling relative to control. Type of test: functional. Summed up: as §1
Test [17] has as its system Candida parapsilosis. The test is described as follows: Increase in RPS6A gene expression in Candida parapsilosis CLIB214 at 50 uM after 2 hrs by microarray based transcriptional profiling relative to control. It counts as functional. Summed up:
as §2

Test [18] has as its system Candida parapsilosis. The experiment in a line: Decrease in CGD gene ortholog accession number orf19.4947 expression in Candida parapsilosis CLIB214 at 50 uM after 2 hrs by microarray based transcriptional profiling relative to control. It counts as functional. The essentials: as §3
For test [19], the system named is Candida parapsilosis. The test is described as follows: Antifungal activity against Candida parapsilosis CLIB214 assessed as growth inhibition at 50 uM added after 6 hrs of bacterial growth measured after 4 hrs. The conditions noted are these: Lodderomyces parapsilosis. It counts as functional. The essentials:
as §4

Test [20] deals with Candida parapsilosis. The experiment in a line: Increase in ARP3 gene expression in Candida parapsilosis CLIB214 at 50 uM after 2 hrs by microarray based transcriptional profiling relative to control. Type of test: functional. Summed up:
as §1

The test system of test [21] is Candida parapsilosis. The experiment in a line: Decrease in CGD gene ortholog accession number orf19.6744 expression in Candida parapsilosis CLIB214 at 50 uM after 2 hrs by microarray based transcriptional profiling relative to control. It counts as functional. The essentials: as §1
Test [22] concerns Candida parapsilosis. The test is described as follows: Antifungal activity against Candida parapsilosis CLIB214 assessed as growth inhibition at 50 uM added 4 hrs after […] growth. Type of test: functional, organism-based. Summed up: as §5
Test [23] has as its system Candida parapsilosis. The experiment in a line: Decrease in CGD gene ortholog accession number orf19.672 expression in Candida parapsilosis CLIB214 at 50 uM after 2 hrs by microarray based transcriptional profiling relative to control. Type of test: functional. The essentials: as §1

Regarding `CC(C)=CCC/C(C)=C/CC/C(C)=C/CO` [FARNESOL], the Activity in [1] is recorded as 82%. The “fold change (FC)” value in test [2] is recorded as 1.92; in [3], 1.71; in test [5], 2.24; in test [6] it was 1.89; in test [7], 1.65; in test [8] it was 1.59. The “fold change (FC)” value in test [9] stood at 2.05; in test [10], 1.56; in test [12], 1.76; in test [15] it was 1.69; in test [16], 1.55; in test [17], 1.61. For the same compound, the “fold change (FC)” value in [18] was 1.58; in [20] it was 1.67; in test [21], 1.66; in test [23], 1.77. For the same compound, the result in [4], in [14] and in test [22] was Active. Also, the outcome in test [11] was inactive. The inhibition at 50 µM in [13] was determined as 88.5%; in test [19], 49%.
